Source: PubChem BioAssay (several laboratories)
STAT1 act: STAT1 signaling activators, primary screen, cell-based, HTS, luciferase reporter; NIH 3T3 STAT1-luciferase reporter, IFN-gamma, luminescence; 100% = IFN-gamma alone, no compound; activation (% of control), % at 5.5 µM; actives 2.6% (n = 200,000); AID 932, 2007;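 active means activation above the screen-wide mean activation plus 3 SD, cut at about 130% in these data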;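 further: raw ratio to IFN-gamma control signal so 100% means no change and 0% no light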
NF-kB expr up: activators of NF-kB expression in neurons, primary screen, cell-based, HTS; human neuronal cells, NF-kB reporter expression; stronger effect = higher value; fold change at 12.5 µM; actives 1.6% (n = 190,000); AID 1239, 2008; in the data active means fold change above about 3.3
STAT1 blocker: STAT1 signaling inhibitors, primary screen, cell-based, HTS, luciferase reporter; actives 0.35% (n = 200,000); inhibition, % at 5.5 µM; AID 920, 2007; NIH 3T3 STAT1-luciferase reporter, IFN-gamma, luminescence;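 active means inhibition above a set limit, the mean inhibition across all tested compounds plus 3 SD, cut at about 34% in these data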;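 further: 0% = IFN-gamma with DMSO and 100% = IFN-gamma with 300 µM nifuroxazide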
STAT3 activator: IL-6 driven STAT3 reporter potentiators, primary screen, U3A cells, luciferase, luminescence, MLSCN library. IL-6 STAT3-luciferase reporter; 100% = signal with IL-6 EC80 alone. activation (% of control), % at 5.6 µM. actives 0.91% (n = 190,000);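 active means activation above the screen-wide mean of compound activation plus 3 SD, cut at about 130% in these data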;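 further: 0% = background luminescence of wells with medium and substrate only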
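Material: STAT3-luciferase reporter U3A cells; Probe or stimulus: IL-6 (33 ng/mL); Incubation: compound pre-incubation 1 h before IL-6, then 6 h stimulation at 37 °C; Technique: luminescence from STAT3-driven luciferase reporter; Evaluation: % activation versus median of IL-6-stimulated wells; Controls: IL-6-only high control.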
STAT3 blocker: IL-6 driven STAT3 reporter inhibitors, primary screen, U3A cells, luciferase, luminescence, MLSCN library. IL-6 STAT3-luciferase reporter; host cell line lacks STAT1. inhibition, % at 5.5 µM. actives 0.89% (n = 190,000);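 active means inhibition above the mean inhibition across all screened compounds plus 3 SD, cut at about 44% in these data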;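 further: 0% = DMSO only wells and 100% = 100 µM nifuroxazide control wells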
APP 5'UTR act: activators of APP 5'UTR luciferase reporter, primary screen, SH-SY5Y cells; SH-SY5Y APP 5'UTR luciferase reporter, luminescence; zero percent = DMSO vehicle wells; activation, % at 2 µM; actives 1% (n = 190,000);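 active means activation above a set limit, based on mean plus 3 SD of controls, cut at about 140% in these data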
Active calls of the source: *; x = no result given. The list is not random: actives were taken first. Their share in the collection is about 4.9%.

SMILES	STAT1 act	NF-kB expr up	STAT1 blocker	STAT3 activator	STAT3 blocker	APP 5'UTR act
Cc1cc(C)cc(NC(=O)c2c(C)nc3ccccn23)c1	103	1.1	-2	99	3	13
O=C(NCCc1cccs1)C1CC(c2ccc([N+](=O)[O-])cc2)=NO1 (configuration not stated)	144*	2.3	-48	115	-12	62
CCOC(=O)CCCSc1nnc(CCCCCN2C(=O)c3cccc4cccc(c34)C2=O)o1	107	0.97	-7	87	14	-7
CCCNC(=O)c1nn2cc(Br)cnc2c1Br	101	x	-3	104	1	-10
Cc1ccc(Nc2nc(N)nc(CSc3nccn3C)n2)cc1	146*	3.8*	-50	108	-5	140*
Cc1cccc[n+]1CCCCCCCCCC[n+]1ccccc1C	99	1	1	103	3	1
CCC(=O)Nc1ccc2c(c1)C(=O)c1ccccc1C2=O	148*	4.2*	-54	94	14	104
Cc1cc(C(=O)CCl)c(C)n1-c1c(C)n(C)n(-c2ccccc2)c1=O	95	2.7	6	90	14	-6
CC(=O)Nc1ccc(NC(=O)CN(c2cccc([N+](=O)[O-])c2)S(C)(=O)=O)cc1	93	1	7	99	8	-11
Cc1cccc(NC(=S)NNC(=O)c2csc(C(C)C)c2)c1	124	2.4	-36	105	-2	131
Cc1ccc(N2C(=O)NC(NC(=O)c3ccc(Cl)cc3)(C(F)(F)F)C2=O)cc1 (configuration not stated)	102	0.96	-2	103	-6	-16
CC1=C/C(=N\NC(=S)Nc2cccnc2)CC(C)(C)C1	134*	1.2	-36	106	-8	1
O=C(OCc1nc2ccccc2s1)c1cc2ccccc2oc1=O	105	1.2	-3	134*	-46	29
C/C(CC(=O)Nc1ccc2c(c1)OCCO2)=N\NC(=O)c1ccccn1	128	1.1	-29	97	11	136*
CCCc1ccc(OCc2nc(-c3ccc(NC(=O)c4cccs4)cc3)no2)cc1	126	1.7	-29	105	-6	40
CC(C)C(=O)NCc1cc(-c2ccccc2)no1	97	1	2	97	13	22
C/C(=N\Nc1ncc(Cl)cc1Cl)c1ccc(N2CCOCC2)cc1	111	1.5	-14	95	9	63
CCOC(=O)c1cc(C(=O)Nc2ccc(C)c(F)c2)nn1C	135*	3.2	-40	116	-18	70
COc1ccc(N=C2NC(=O)S/C2=C\c2ccc(N(C)C)cc2)cc1	132*	1.6	-35	107	-3	23
COc1ccccc1OCC(=O)NCCC1=CCCCC1	102	1.3	-3	108	-11	-1
COc1ccc(S(=O)(=O)NCc2ccccn2)c(Cl)c1Cl	105	1.1	-5	105	-2	2
Cc1ccc(NC(=O)C(=O)NNC(=O)c2cccs2)cc1	114	1.4	-13	96	9	14
CCOC(=O)c1sc(NC(=O)C(C)(C)C)cc1C	131*	2.6	-35	102	7	74
Cc1ccc(OC(=O)COc2ccccc2C)c(-n2nc3ccccc3n2)c1	117	3.8*	-24	95	8	91
COc1cccc(N2CCN(C(=O)c3ccc4nc(N5CCCCC5)sc4c3)CC2)c1	136*	2.3	-40	121	-21	70
Cc1ccc(C(=O)Nc2cc(-c3ccn[nH]3)c(C)n(N)c2=O)cc1	103	1.2	-5	107	-8	0
CCc1ccccc1NC(=O)c1cc(C2CC2)on1	x	1.6	x	x	x	9
Brc1ccc(-c2nc3ccccc3s2)s1	137*	6.8*	-41	105	4	115
Cc1ccc(C(=O)O/N=C(\N)c2nonc2N)cc1	134*	1	-38	96	0	13
